The source made the active and inactive calls. The rule behind the calls is not given here.
Columns and labels:
HASMC [1] = test: Antiinflammatory activity in HASMC cells assessed as effect on LPS/IFNgamma-induced iNOS gene expression at 2 uM […] and measured after 4 hrs by RT-qPCR analysis; assay type: functional, cell-based; conditions: Homo sapiens
In short: (§1)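 HBE cells (passage 73–103) or immortalized hASM cells (2–3 donors, passage 27–35), serum-starved. Then 2 μM RGFP966 for 20 h, with LPS/IFNγ for the last 4 h. Total RNA isolated; RT-qPCR by 2−ΔΔCt, fold change versus LPS/IFNγ control. Mean ± SD of 3–5 independent experiments.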

HBE [2] = test: Antiinflammatory activity in HBE cells assessed as effect on LPS/IFNgamma-induced iNOS gene expression at 2 uM […] by RT-qPCR analysis; assay type: functional, cell-based; conditions: Homo sapiens; in short: as §1
HBE [3] = test: Antiinflammatory activity in HBE cells assessed as effect on LPS/IFNgamma-induced IL-1beta gene expression at 2 uM […] by RT-qPCR analysis; assay type: functional, cell-based; conditions: Homo sapiens; in short: as §1
HBE [4] = test: Antiinflammatory activity in HBE cells assessed as effect on LPS/IFNgamma-induced IL-12b gene expression at 2 uM […] by RT-qPCR analysis; assay type: functional, cell-based; conditions: Homo sapiens; in short: as §1
HASMC [5] = test: Antiinflammatory activity in HASMC cells assessed as effect on LPS/IFNgamma-induced IL-10 gene expression at 2 uM […] by RT-qPCR analysis; assay type: functional, cell-based; conditions: Homo sapiens; in short: as §1
Lung [6] = test: Antiinflammatory activity in C57bl/6 mouse precision-cut lung slices assessed as down regulation of LPS/IFNgamma-induced IL-12b gene expression at 1 to 10 uM preincubated for 20 hrs followed by LPS/IFNgamma stimulation and measured after 4 hrs by RT-qPCR analysis; assay type: functional, tissue-based; conditions: dose 1-10 µM, time 24.0 hrs
In short: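 PCLS, 250 μm thick, cut from agarose-filled lungs of male C57bl/6 mice (24–28 g, 8–10 weeks). Three slices per well at 37 °C, 5% CO2. Slices received RGFP966 at 1 and 10 μM final for 20 h, with 10 ng/ml LPS and 10 ng/ml IFNγ stimulation. RNA isolated; RT-qPCR fold change versus LPS/IFNγ control by 2−ΔΔCt. Mean ± SD, n = 3–5.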

[7] = molecular target: T1, Histone deacetylase 3 (Mus musculus) (UniProt O88895); test: Inhibition of HDAC3 in mouse RAW264.7 cells assessed as effect on histone H3 peptide (KQLATKAAR) acetylation measured after 20 hrs by LC-MS/MS analysis; assay type: cell-based
T1 sequence (whole entry): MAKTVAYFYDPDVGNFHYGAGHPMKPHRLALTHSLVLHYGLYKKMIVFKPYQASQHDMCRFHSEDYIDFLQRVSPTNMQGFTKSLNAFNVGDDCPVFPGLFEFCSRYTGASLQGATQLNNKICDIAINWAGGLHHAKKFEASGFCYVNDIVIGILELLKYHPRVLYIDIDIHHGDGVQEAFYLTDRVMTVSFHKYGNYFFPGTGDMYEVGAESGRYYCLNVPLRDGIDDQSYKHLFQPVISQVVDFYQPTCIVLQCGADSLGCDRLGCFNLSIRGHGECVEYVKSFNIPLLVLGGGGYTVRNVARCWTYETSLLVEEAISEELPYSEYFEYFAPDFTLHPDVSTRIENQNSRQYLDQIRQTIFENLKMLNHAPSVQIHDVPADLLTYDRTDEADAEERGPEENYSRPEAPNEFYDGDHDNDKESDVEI
In short: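 Histones from RAW 264.7 (20 h treatment) run on 15% SDS-PAGE (7 μg), Coomassie-stained H3/H4 bands excised, destained, and chemically acetylated with acetic anhydride-d6 in 1 M ammonium bicarbonate; endogenous lysine acetylation ratio derived by mass spectrometry from deuterated versus non-deuterated acetyl mass difference.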

[8] = molecular target: T1, Histone deacetylase 3 (Mus musculus); test: Inhibition of HDAC3 in mouse RAW264.7 cells assessed as effect on LPS/IFNgamma-induced NF-kappaB p65 nuclear translocation preincubated for 20 hrs followed by LPS/IFNgamma stimulation and measured after 1 hr by immunofluorescence microscopy; assay type: cell-based
In short: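 RAW 264.7 seeded at 20,000 cells/cm2, 1 μM inhibitor 20 h then 1 h LPS/IFNγ; fixed 4% formaldehyde, permeabilized 0.25% Triton X-100, blocked 5% BSA; rabbit anti-p65 (1:250, 2 h 4 °C) with AlexaFluor488 secondary, Hoechst nuclei; confocal imaging at identical settings; 3 independent experiments.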

RAW264.7 [9] = test: Antiinflammatory activity in LPS/IFNgamma-stimulated mouse RAW264.7 cells assessed as reduction in HDAC2 expression preincubated for 20 hrs followed by LPS/IFNgamma stimulation and measured after 4 hrs by Western blot analysis; assay type: functional, cell-based; conditions: time 24.0 hrs
In short: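 RAW 264.7 cells were LPS/IFNγ-stimulated after inhibitor exposure, then lysed in Hepes/Triton buffer containing DTT, butyrate and protease inhibitors, freeze-thawed and cleared. Immunoblot with milk blocking and overnight primary antibody at 4 °C. Densitometry normalized to β-actin, LPS/IFNγ control set at 100%. Mean ± SD of 4 independent experiments.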

RAW264.7 [10] = test: Antiinflammatory activity in LPS/IFNgamma-stimulated mouse RAW264.7 cells assessed as effect on NF-kappaB p65 expression preincubated for 20 hrs followed by LPS/IFNgamma stimulation and measured after 4 hrs by Western blot analysis; assay type: functional, cell-based; conditions: time 24.0 hrs
Lung [11] = test: Antiinflammatory activity in C57bl/6 mouse precision-cut lung slices assessed as effect on LPS/IFNgamma-induced HDAC1 gene expression at 1 to 10 uM preincubated for 20 hrs followed by LPS/IFNgamma stimulation and measured after 4 hrs by RT-qPCR analysis; assay type: functional, tissue-based; conditions: dose 1-10 µM, time 24.0 hrs
Lung [12] = test: Antiinflammatory activity in C57bl/6 mouse precision-cut lung slices assessed as upregulation of LPS/IFNgamma-induced IkappaBalpha expression at 1 to 10 uM preincubated for 20 hrs followed by LPS/IFNgamma stimulation and measured after 4 hrs by Western blot analysis; assay type: functional, tissue-based; conditions: dose 1-10 µM, time 24.0 hrs
[13] = molecular target: T1, Histone deacetylase 3 (Mus musculus); test: Effect on HDAC3 nuclear localization in LPS/IFNgamma-stimulated mouse RAW264.7 cells preincubated for 20 hrs followed by LPS/IFNgamma stimulation and measured after 1 hr by Western blot analysis; assay type: cell-based
In short: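 RAW 264.7 cells treated for 20 h, then 1 h LPS/IFNγ, and fractionated into nuclear and cytosolic parts. Fractions immunoblotted, with PARP-1 and β-actin as internal controls. Densitometry with vehicle control set at 100%. Mean ± SD of 3–4 independent experiments.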

RAW264.7 [14] = test: Effect on HDAC3-NFkappaB p65 protein-protein interaction in LPS/IFNgamma-stimulated mouse RAW264.7 cells at 1 uM preincubated for 20 hrs followed by LPS/IFNgamma stimulation and measured after 1 hr by immunoprecipitation analysis; assay type: cell-based
In short: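 RAW 264.7 cells treated for 20 h, then LPS/IFNγ-stimulated. Lysates rotated 4 h at 4 °C and cleared. NF-κB p65 immunoprecipitated with mouse monoclonal antibody overnight at 4 °C, then Protein A/G agarose for 6 h at 4 °C, followed by washes. Immunoblot for HDAC 3, densitometry normalized to NF-κB p65. Mean ± SD of 3 experiments.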

[15] = molecular target: T1, Histone deacetylase 3 (Mus musculus); test: Inhibition of HDAC3 in mouse RAW264.7 cells assessed as effect on LPS/IFNgamma-induced NF-kappaB p65 acetylation level preincubated for 20 hrs followed by LPS/IFNgamma stimulation and measured after 1 hr by Western blot analysis

Nc1cc(F)ccc1NC(=O)/C=C/c1cnn(C/C=C/c2ccccc2)c1
Activity (HASMC [1]): inactive
Activity (HBE [2]): inactive
Activity (HBE [3]): inactive
Activity (HBE [4]): inactive
Activity (HASMC [5]): inactive
Activity (Lung [6]): Active
inhibition [7]: inactive
inhibition [8]: inactive
Activity (RAW264.7 [9]): Active
Activity (RAW264.7 [10]): inactive
Activity (Lung [11]): inactive
Activity (Lung [12]): Active
Activity [13]: inactive
Activity (RAW264.7 [14]): inactive
inhibition [15]: inactive
